Experiment [1] has as its target Metabotropic glutamate receptor 2 (Rattus norvegicus) (UniProt P31421). Description: Ratio between EC50 of compound and glutamate measured against Metabotropic glutamate receptor 2. The class given is functional. Put shortly:
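mGluR2 (rat, transient in HEK 293 cells with co-expressed Gqi9 chimera) inositol phosphate formation; EC50 from Hill fits of at least eight concentrations over 3 orders of magnitude, reported as ratio to the glutamate EC50 determined under the same conditions.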

The target in experiment [2] is T1, Metabotropic glutamate receptor 1 (Rattus norvegicus, UniProt P23385). Description: Inhibitory activity against Metabotropic glutamate receptor 1 in the rat LLC-PK1/HEK 293 cells. The class given is cell-based, HEK293. In a few lines:
(§1)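 Rat mGluR1a transiently expressed in LLC-PK1 or HEK 293 cells; receptor activity read as agonist-induced inositol phosphate formation. At least eight agonist concentrations spanning 3 orders of magnitude gave full dose-response curves, fitted to a Hill equation for maximal effect, EC50 (or IC50) and Hill coefficient.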

Experiment [3] deals with Metabotropic glutamate receptor 1 (Rattus norvegicus) (UniProt P23385). Description: Ratio between EC50 of compound and glutamate measured against metabotropic glutamate receptor 1. The format is functional. Put shortly:
(§2)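 mGluR1a (rat, transient in LLC-PK1 or HEK 293 cells) inositol phosphate formation; EC50 from Hill fits of at least eight-point curves over 3 log units, expressed as ratio of compound EC50 to glutamate EC50 measured in the same assay.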

For experiment [4], the target named is Metabotropic glutamate receptor 2 (Rattus norvegicus, UniProt P31421). Briefly: Inhibitory activity against Metabotropic glutamate receptor 2 in the rat HEK 293 cells. The class given is cell-based, HEK293. Put shortly: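 Rat mGluR2 transiently expressed in HEK 293 cells, cotransfected with chimeric G-protein Gqi9 so the receptor couples to PLC; activity read as agonist-induced inositol phosphate formation. At least eight concentrations over 3 orders of magnitude gave full dose-response curves, Hill-equation fit giving maximal effect, EC50 (or IC50) and Hill coefficient.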

Experiment [5] addresses Metabotropic glutamate receptor 1 (Rattus norvegicus) (UniProt P23385). Briefly: Ratio between the measured EC50 and the glutamate EC50 measured against Metabotropic glutamate receptor 1; No effect. The format is functional. In a few lines: as §2
In experiment [6] the target is T1, Metabotropic glutamate receptor 1. Description: Inhibitory activity against Metabotropic glutamate receptor 1 in the rat LLC-PK1/HEK 293 cells.; No effect. The class given is cell-based. The note with it: hek293. Put shortly: as §1
Experiment [7] has the same target. Description: Inhibitory activity against Metabotropic glutamate receptor 1 in the rat LLC-PK1/HEK 293 cells. The class given is cell-based, HEK293. In a few lines: as §1
The target in experiment [8] is Metabotropic glutamate receptor 2 (Homo sapiens, UniProt Q14416). Description: Inhibitory activity against human Metabotropic glutamate receptor 2.

Active and inactive are the calls of the source. The rule behind the calls is not given here. Bounds are passed on as bounds.

Metabotropic glutamate receptor 1 (Rattus norvegicus), sequence (P23385 19-1199 limits assumed): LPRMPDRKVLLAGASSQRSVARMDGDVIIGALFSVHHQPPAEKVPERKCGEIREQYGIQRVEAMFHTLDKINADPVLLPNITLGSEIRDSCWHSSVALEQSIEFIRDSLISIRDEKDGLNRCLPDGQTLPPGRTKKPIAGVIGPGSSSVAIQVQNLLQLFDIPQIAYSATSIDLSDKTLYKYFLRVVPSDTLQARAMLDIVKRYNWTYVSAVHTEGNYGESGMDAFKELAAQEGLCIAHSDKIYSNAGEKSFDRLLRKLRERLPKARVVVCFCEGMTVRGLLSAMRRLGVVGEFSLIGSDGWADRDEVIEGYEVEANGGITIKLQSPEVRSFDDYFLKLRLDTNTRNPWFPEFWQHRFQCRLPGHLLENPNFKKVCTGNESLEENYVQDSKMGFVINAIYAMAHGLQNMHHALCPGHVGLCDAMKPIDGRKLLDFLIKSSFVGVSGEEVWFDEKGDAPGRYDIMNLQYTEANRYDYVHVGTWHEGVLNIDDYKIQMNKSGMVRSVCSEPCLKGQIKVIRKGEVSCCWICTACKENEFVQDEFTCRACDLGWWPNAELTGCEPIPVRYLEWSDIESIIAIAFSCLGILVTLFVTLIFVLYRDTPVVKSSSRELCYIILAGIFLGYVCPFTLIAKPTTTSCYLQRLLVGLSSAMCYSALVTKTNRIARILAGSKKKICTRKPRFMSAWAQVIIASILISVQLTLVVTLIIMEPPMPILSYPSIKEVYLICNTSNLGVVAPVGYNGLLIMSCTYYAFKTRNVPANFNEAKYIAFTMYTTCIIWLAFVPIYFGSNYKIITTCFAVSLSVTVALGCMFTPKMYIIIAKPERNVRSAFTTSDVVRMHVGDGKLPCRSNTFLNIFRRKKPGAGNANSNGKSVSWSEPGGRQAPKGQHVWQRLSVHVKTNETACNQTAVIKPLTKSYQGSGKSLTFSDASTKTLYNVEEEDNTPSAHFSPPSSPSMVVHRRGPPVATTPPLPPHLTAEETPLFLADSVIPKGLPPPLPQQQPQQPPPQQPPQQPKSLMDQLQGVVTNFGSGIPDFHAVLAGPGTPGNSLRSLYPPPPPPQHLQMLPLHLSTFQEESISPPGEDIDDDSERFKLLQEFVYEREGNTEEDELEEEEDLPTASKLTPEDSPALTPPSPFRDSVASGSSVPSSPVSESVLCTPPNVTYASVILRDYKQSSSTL
T1 sequence (P23385 whole entry): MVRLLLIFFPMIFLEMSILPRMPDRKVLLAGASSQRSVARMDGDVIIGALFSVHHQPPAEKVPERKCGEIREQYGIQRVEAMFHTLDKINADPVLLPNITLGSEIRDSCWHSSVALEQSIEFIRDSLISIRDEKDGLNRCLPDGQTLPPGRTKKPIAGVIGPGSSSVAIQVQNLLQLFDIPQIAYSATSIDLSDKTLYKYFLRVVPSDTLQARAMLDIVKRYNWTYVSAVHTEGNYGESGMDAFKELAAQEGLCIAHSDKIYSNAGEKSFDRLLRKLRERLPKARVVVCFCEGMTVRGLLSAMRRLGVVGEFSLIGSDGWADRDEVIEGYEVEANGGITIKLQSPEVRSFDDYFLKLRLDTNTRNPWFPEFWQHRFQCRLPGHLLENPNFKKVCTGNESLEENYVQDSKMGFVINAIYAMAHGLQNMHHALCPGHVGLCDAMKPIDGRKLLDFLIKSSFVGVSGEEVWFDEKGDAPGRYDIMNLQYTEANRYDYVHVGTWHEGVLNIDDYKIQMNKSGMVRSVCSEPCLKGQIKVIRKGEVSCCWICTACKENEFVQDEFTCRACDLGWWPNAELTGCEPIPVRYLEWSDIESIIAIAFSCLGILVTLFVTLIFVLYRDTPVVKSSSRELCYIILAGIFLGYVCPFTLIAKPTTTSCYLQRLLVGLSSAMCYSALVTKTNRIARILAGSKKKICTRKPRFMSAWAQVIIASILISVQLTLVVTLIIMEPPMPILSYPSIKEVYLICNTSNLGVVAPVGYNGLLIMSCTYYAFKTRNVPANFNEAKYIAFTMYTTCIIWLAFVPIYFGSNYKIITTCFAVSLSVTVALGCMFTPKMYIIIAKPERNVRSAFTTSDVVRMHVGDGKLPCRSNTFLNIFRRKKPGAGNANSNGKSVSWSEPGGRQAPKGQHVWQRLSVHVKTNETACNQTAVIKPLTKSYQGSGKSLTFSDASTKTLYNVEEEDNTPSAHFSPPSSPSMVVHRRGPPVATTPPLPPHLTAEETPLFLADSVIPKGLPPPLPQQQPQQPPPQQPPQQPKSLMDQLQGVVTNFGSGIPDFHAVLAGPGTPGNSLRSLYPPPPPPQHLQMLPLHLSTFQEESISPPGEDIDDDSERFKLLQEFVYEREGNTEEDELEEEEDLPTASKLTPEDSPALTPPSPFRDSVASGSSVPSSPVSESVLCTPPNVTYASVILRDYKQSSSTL
Metabotropic glutamate receptor 2 (Rattus norvegicus), sequence (P31421 19-872 limits assumed): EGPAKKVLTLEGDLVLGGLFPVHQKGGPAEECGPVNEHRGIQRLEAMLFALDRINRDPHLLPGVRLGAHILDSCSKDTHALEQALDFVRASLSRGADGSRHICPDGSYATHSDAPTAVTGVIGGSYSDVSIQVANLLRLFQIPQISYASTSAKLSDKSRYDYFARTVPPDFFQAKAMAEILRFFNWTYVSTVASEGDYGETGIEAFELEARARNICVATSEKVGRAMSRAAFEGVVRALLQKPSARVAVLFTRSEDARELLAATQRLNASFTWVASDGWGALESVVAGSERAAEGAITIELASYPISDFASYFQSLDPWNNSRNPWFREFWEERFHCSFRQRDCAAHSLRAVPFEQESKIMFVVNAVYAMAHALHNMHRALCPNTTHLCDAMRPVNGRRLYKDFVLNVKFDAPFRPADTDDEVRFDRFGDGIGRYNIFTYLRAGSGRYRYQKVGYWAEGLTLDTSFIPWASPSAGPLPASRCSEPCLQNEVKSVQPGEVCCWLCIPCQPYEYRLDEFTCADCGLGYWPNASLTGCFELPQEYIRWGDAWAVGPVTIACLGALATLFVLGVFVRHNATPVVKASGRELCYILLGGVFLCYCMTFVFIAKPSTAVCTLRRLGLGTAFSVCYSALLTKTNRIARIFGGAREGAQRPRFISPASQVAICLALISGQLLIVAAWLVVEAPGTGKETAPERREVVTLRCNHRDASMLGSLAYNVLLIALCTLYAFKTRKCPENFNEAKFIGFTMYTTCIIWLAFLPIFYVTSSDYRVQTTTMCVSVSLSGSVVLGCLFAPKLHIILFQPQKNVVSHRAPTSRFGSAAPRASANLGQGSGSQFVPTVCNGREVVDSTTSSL
Metabotropic glutamate receptor 2 (Rattus norvegicus, UniProt P31421), sequence (P31421 whole entry): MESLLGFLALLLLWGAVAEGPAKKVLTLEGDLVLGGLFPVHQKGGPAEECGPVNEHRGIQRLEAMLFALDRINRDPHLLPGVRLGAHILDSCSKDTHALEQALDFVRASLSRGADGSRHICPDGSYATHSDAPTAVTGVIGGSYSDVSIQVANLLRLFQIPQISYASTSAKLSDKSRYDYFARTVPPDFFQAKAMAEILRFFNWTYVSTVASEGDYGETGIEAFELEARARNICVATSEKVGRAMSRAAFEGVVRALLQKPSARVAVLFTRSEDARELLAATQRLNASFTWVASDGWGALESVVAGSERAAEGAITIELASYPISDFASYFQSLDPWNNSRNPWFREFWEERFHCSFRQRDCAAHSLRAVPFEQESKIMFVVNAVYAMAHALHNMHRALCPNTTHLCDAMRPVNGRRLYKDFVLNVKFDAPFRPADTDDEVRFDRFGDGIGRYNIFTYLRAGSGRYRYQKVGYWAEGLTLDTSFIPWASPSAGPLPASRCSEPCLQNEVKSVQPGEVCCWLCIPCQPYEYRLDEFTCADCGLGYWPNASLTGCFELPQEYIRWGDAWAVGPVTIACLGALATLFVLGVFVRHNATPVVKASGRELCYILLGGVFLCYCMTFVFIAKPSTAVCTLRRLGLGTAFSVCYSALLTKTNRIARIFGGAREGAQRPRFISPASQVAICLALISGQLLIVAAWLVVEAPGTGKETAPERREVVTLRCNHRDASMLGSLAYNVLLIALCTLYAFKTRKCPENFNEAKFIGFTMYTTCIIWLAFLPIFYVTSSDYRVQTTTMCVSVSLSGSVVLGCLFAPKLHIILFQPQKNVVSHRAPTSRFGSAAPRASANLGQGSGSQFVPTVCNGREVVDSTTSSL
Metabotropic glutamate receptor 2 (Homo sapiens, UniProt Q14416), sequence (Q14416 whole entry): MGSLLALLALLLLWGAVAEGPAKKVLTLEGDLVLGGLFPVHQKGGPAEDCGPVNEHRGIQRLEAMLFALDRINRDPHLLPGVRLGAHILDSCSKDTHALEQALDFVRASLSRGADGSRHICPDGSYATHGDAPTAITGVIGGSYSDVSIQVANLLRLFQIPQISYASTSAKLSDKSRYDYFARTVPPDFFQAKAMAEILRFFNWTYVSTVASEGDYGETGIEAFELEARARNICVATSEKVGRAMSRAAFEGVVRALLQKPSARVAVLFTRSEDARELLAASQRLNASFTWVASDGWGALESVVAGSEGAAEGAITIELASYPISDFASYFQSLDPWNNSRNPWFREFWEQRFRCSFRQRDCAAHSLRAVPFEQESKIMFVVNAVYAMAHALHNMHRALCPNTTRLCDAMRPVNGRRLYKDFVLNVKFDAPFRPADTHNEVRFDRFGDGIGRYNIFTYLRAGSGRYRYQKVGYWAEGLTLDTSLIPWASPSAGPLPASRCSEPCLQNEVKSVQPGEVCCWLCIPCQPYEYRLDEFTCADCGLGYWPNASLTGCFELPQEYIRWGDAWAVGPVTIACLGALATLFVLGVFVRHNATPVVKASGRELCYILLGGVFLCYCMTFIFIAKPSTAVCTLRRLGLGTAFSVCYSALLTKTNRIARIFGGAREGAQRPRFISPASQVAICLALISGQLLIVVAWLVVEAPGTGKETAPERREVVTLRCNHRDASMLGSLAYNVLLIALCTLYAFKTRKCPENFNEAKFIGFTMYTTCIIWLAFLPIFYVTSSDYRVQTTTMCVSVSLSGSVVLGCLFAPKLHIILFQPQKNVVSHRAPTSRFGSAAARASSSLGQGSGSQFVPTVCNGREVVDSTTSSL

What is called IC50 is the concentration at which inhibition is half-maximal. Consider `N[C@H](C(=O)O)C1[C@@H](C(=O)O)[C@@H]1C(=O)O` (stereo partly specified), for which the EC50 ratio in experiment [1] was determined as 0.03. In experiment [2], the IC50 is 389 µM.
In the case of `N[C@@H](CCC(=O)O)C(=O)O`, the EC50 ratio in experiment [1] and in experiment [3] was 1 each time.
In the case of `C=C(CC(N)C(=O)O)C(=O)O` (racemic), the EC50 ratio in experiment [1] stood at 0.4; in experiment [3], 1.1.
For the compound `NC1(C(=O)O)CC2CCC1C2C(=O)O` (stereo in doubt; 8) [listing 1 of 2 here], in experiment [2], 300 µM corresponded to half-maximal inhibition (IC50).
Take `NC1(C(=O)O)CC2CCC1C2C(=O)O` (stereo in doubt; 8) [listing 2 of 2 here]: the EC50 ratio in experiment [1] is greater than 80.
With `N[C@H](C(=O)O)c1cc(O)cc(O)c1`, the EC50 ratio in experiment [3] is 0.53.
Consider `N[C@@H](CC(C(=O)O)C(=O)O)C(=O)O`, for which the IC50 was 102 µM in experiment [4] and “Not Active” in experiment [6]. Besides, in experiment [5], the EC50 ratio result is “inactive”.
Turning to `NC1(C(=O)O)CC2CC1C2C(=O)O` (stereo in doubt; 14), the EC50 ratio in experiment [1] turned out to be 131; in experiment [3], 47.
With `N[C@H](C(=O)O)c1cc(O)no1`, the EC50 ratio turned out to be 25 in experiment [1] and 0.91 in experiment [3].
`C[C@H](C[C@H](N)C(=O)O)C(=O)O`: the EC50 ratio in experiment [1] came out at 23; in experiment [3], 4.6.
As to `N[C@@]1(C(=O)O)CC[C@H](C(=O)O)C1`, the figures for the EC50 ratio in experiment [1] and in experiment [3] were 1.2 and greater than 25, respectively.
In experiment [7], `N[C@H](C(=O)O)c1ccc(C(=O)O)c(O)c1` showed an IC50 of 40 µM. Further, the EC50 ratio in experiment [1] is 4.
Regarding `C[C@@H](CC(=O)O)[C@H](N)C(=O)O`, the EC50 ratio amounted to 80 in experiment [1] and 13 in experiment [3].
Turning to `NC1(C(=O)O)CC2CCC1C2C(=O)O` (stereo in doubt; 10), the EC50 ratio in experiment [1] and in experiment [3] was greater than 80 each time.
Turning to `N[C@@H](Cn1oc(=O)[nH]c1=O)C(=O)O`, the EC50 ratio in experiment [1] was greater than 90; in experiment [3] it was 0.02.
`N[C@@H](C[C@H](CCCC(c1ccccc1)c1ccccc1)C(=O)O)C(=O)O`: the IC50 in experiment [8] was 0.4 µM; in experiment [6], “Not Active”.
Regarding `N[C@]1(C(=O)O)C[C@H](C(=O)O)[C@H](C(=O)O)C1`, the IC50 in experiment [4] was 88 µM; in experiment [2], 115 µM. The EC50 ratio result in experiment [5] is “inactive”.
As to `C[C@@](N)(C(=O)O)[C@H]1C[C@@H]1C(=O)O`, the IC50 in experiment [4] is 77 µM. Moreover, the EC50 ratio result in experiment [5] is “inactive”.
Turning to `CC(N)(CCC(=O)O)C(=O)O` (racemic), the EC50 ratio in experiment [1] is greater than 80.
Turning to `N[C@H](C(=O)O)c1cccc(O)c1`, the EC50 ratio in experiment [1] was greater than 80; in experiment [3], 7.8.
On to `N[C@H](C(=O)O)[C@@H]1C[C@H]1C(=O)O`, for which the EC50 ratio in experiment [3] came to 20.
Take `NC1(C(=O)O)CC2CC1C2C(=O)O` (stereo in doubt; 13): the EC50 ratio amounted to 186 in experiment [1] and 25 in experiment [3].
For `N[C@@]1(C(=O)O)CC[C@@H](C(=O)O)C1` the same measures were 1.6 and 0.75.
In the case of `C[C@@H](C[C@H](N)C(=O)O)C(=O)O`, the EC50 ratio in experiment [1] is 0.3; in experiment [3], 0.5.
Take `N[C@]1(C(=O)O)CC[C@H](C(=O)O)C1`: the EC50 ratio in experiment [1] and in experiment [3] was 10 each time.
Consider `C=C(C[C@H](N)C(=O)O)C(=O)O`, for which the EC50 ratio in experiment [3] amounted to 0.7.
Take `C[C@@](N)(CCC(=O)O)C(=O)O`: the EC50 ratio in experiment [3] is greater than 80.
Regarding `C[C@H](C[C@@H](N)C(=O)O)C(=O)O`, the EC50 ratio was 1.1 in experiment [1] and 4.9 in experiment [3].
Turning to `N[C@H](C(=O)O)C12CC(C(=O)O)(C1)C2`, the IC50 was greater than 300 µM in experiment [4] and 25 µM in experiment [2]. The EC50 ratio in experiment [1] was greater than 60.
Take `C[C@H](CC(=O)O)[C@H](N)C(=O)O`: the EC50 ratio is 12 in experiment [1] and 23 in experiment [3].
As to `N[C@H](C(=O)O)[C@H]1C[C@@H]1C(=O)O`, the EC50 ratio stood at 0.04 in experiment [1] and 5 in experiment [3].
Take `N[C@@H](C[C@H](CC(c1ccccc1)c1ccccc1)C(=O)O)C(=O)O`: the IC50 is 3 µM in experiment [8] and “Not Active” in experiment [6].
Take `O=C(O)[C@H]1C[C@H](C(=O)O)N1`: the EC50 ratio is greater than 80 in experiment [1] and 15 in experiment [3].
Consider `C=C(C[C@@H](N)C(=O)O)C(=O)O`, for which the EC50 ratio in experiment [3] came out at 14.
Consider `N[C@@]1(C(=O)O)CC[C@H]2[C@H](C(=O)O)[C@H]21`, for which, in experiment [1], the EC50 ratio came to 0.004. In experiment [2], inhibition was half-maximal at 458 µM (IC50).
In the case of `CC(CC(N)C(=O)O)C(=O)O` (racemic), the EC50 ratio in experiment [1] stood at 0.53; in experiment [3], 0.65.
With `C[C@](N)(CCC(=O)O)C(=O)O`, the EC50 ratio in experiment [3] is greater than 80.
Turning to `NC1(C(=O)O)C2CCC1C(C(=O)O)C2` (stereo unspecified), the IC50 in experiment [4] and in experiment [2] was greater than 1000 µM throughout. Further, the EC50 ratio in experiment [1] and in experiment [3] was greater than 80 in each case.
As for `NC1(C(=O)O)CC2CC1C2C(=O)O` (stereo in doubt; 12), the EC50 ratio in experiment [1] was 1.1; in experiment [3], 0.32.
Take `N[C@@]1(C(=O)O)CN[C@@H](C(=O)O)C1`: the results for the EC50 ratio in experiment [1] and in experiment [3] were 0.4 and greater than 80, respectively.

The record behind these values is ChEMBL document CHEMBL1132716, “Agonist selectivity of mGluR1 and mGluR2 metabotropic receptors: a different environment but similar recognition of an extended glutamate conformation” (J Med Chem, 1999).
